Reference: ChEMBL document CHEMBL3745635, “Cytotoxic Orbitide from the Latex of Croton urucurana” (J Nat Prod, 2015)
In brackets after ≈: the same amount, converted by molar mass. Residues, ends and D or L forms follow the SMILES beside them.

Columns and labels:
786-0 = assay: Cytotoxicity against human 786-0 cells assessed as growth inhibition after 48 hrs by sulforhodamine B assay; assay type: functional; conditions: 786-0, 48 h
Summary of the method: (§1)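 Cells seeded at 7.5 × 10^3 per well. Samples were dissolved in DMSO, aliquoted and stored at −20 °C. GI50 values are means of three independent experiments, each run in triplicate. Doxorubicin served as positive control.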

HT-29 = assay: Cytotoxicity against human HT-29 cells assessed as growth inhibition after 48 hrs by sulforhodamine B assay; assay type: functional; conditions: HT-29, 48 h; summary of the method: as §1
MCF7 = assay: Cytotoxicity against human MCF7 cells assessed as growth inhibition after 48 hrs by sulforhodamine B assay; assay type: functional; conditions: MCF7, 48 h; summary of the method: as §1
[1] = Cytotoxicity against human NCI-ADR-RES cells assessed as growth inhibition after 48 hrs by sulforhodamine B assay; assay type: functional; summary of the method: as §1
HepG2 = assay: Cytotoxicity against human HepG2 cells assessed as growth inhibition after 48 hrs by sulforhodamine B assay; assay type: functional; conditions: HepG2, 48 h; summary of the method: as §1
[2] = Cytotoxicity against human PC3 cells assessed as growth inhibition after 48 hrs by sulforhodamine B assay; assay type: functional; conditions: PC-3, 48 h; summary of the method: as §1
[3] = Cytotoxicity against mouse NIH/3T3 cells assessed as growth inhibition after 48 hrs by sulforhodamine B assay; assay type: cell-based, NIH3T3; summary of the method: as §1

CC(C)C[C@@H]1NC(=O)[C@H](CO)NC(=O)CNC(=O)[C@H](CC(C)C)NC(=O)[C@H](CC(N)=O)NC(=O)CNC(=O)[C@H](Cc2ccccc2)NC(=O)[C@H](C)NC(=O)CNC1=O (cyclo(AFGNLGSLG))
GI50 (786-0): 18.7 µg/mL (≈ 22.9 µM)
GI50 (HT-29): 37.3 µg/mL (≈ 45.6 µM)
GI50 (MCF7): 35.5 µg/mL (≈ 43.4 µM)
GI50 [1]: 4.8 µM
GI50 (HepG2): 41.3 µg/mL (≈ 50.6 µM)
GI50 [2]: 29.8 µg/mL (≈ 36.5 µM)
GI50 at 48 h [3]: > 306 µM

COc1cccc2c1C(=O)c1c(O)c3c(c(O)c1C2=O)C[C@@](O)(C(=O)CO)C[C@@H]3O[C@H]1C[C@H](N)[C@H](O)[C@H](C)O1 [DOXORUBICIN]
GI50 (786-0): 0.15 µg/mL (≈ 0.276 µM)
GI50 (HT-29): 0.85 µg/mL (≈ 1.56 µM)
GI50 (MCF7): 0.07 µg/mL (≈ 0.129 µM)
GI50 [1]: 5.1 µM
GI50 (HepG2): 0.25 µg/mL (≈ 0.46 µM)
GI50 [2]: 0.22 µg/mL (≈ 0.405 µM)
GI50 at 48 h [3]: 4 µM
